Experiment [1] deals with T1, Galectin-8 (Homo sapiens) (UniProt O00214).
T1 sequence (whole entry): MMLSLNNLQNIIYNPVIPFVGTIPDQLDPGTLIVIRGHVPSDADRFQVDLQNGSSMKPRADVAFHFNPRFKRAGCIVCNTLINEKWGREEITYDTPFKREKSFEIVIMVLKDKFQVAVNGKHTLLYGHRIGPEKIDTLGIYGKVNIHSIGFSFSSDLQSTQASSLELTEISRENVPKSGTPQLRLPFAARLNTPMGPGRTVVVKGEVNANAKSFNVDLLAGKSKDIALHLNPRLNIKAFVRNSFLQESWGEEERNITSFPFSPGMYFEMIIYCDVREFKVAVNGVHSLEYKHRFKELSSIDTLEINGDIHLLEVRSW
The experiment in a line: Antagonist activity at galectin-8 in human SUM159PT cells assessed as reduction in galectin-8-induced IL-6 mRNA expression at 500 uM incubated for 24 hrs by real-time PCR analysis. The class given is cell-based. The method, boiled down: (§1)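 SUM159 triple-negative breast cancer cells grown in RPMI with 10% FBS and penicillin/streptomycin at 37 °C, 5% CO2. Cells seeded at 50000 cells/cm², then incubated 24 h with compound at 500 µM, with or without 50 nM galectin-8. Means ± SEM from experiments done in duplicates.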

In experiment [2] the target is T1, Galectin-8 (Homo sapiens). The experiment in a line: Antagonist activity at galectin-8 in human SUM159PT cells assessed as reduction in galectin-8-induced IL-6 mRNA expression at 1 uM incubated for 24 hrs by real-time PCR analysis. To be noted: filed as antagonist. The class given is cell-based. Summed up: (§2)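 SUM159 triple-negative breast cancer cells in RPMI/10% FBS at 37 °C, 5% CO2, seeded at 50000 cells/cm². Galectin-8 (50 nM) stimulated, with or without compound. Dose-response run at 1, 10, 100 and 500 µM.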
(Real-time PCR tracks product formation cycle by cycle.)

A further experiment addresses T2, Galectin-8 (Homo sapiens, UniProt O00214).
T2 sequence (O00214 whole entry): T1 sequence (whole entry)
The experiment in a line: Binding affinity to N-terminal domain of human galectin-8 (8-154 residues) by ITC assay. Summed up: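 Untagged galectin-8N (residues 8-154) was expressed in bacteria (IPTG induction 4 h, room temperature) and purified on lactosyl-Sepharose at 4 °C. Protein and ligand were in 20 mM Tris pH 7.5, 100 mM NaCl, 4 mM BME, 5% DMSO and degassed. Ligand (0.5 or 1 mM) was titrated into 100 µM protein over 20-25 × 2.5 µl injections, 150 s apart, at 298 K. Blank-corrected data were fitted to an independent-site model for Kd.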

In experiment [3] the target is T1, Galectin-8 (Homo sapiens). Description: Antagonist activity at galectin-8 in human SUM159PT cells assessed as reduction in galectin-8-induced IL-8 mRNA expression at 1 uM incubated for 24 hrs by real-time PCR analysis. The class given is cell-based. The conditions noted are these: filed as antagonist. Summed up: as §2
In experiment [4] the target is T1, Galectin-8 (Homo sapiens). The experiment in a line: Antagonist activity at galectin-8 in human SUM159PT cells assessed as reduction in galectin-8-induced IL-1beta mRNA expression at 500 uM incubated for 24 hrs by real-time PCR analysis. The experiment is classed as cell-based. The method, boiled down: as §1
Experiment [5] concerns the target T1, Galectin-8 (Homo sapiens). Description: Antagonist activity at galectin-8 in human SUM159PT cells assessed as reduction in galectin-8-induced IL-8 mRNA expression at 500 uM incubated for 24 hrs by real-time PCR analysis. The experiment is classed as cell-based. The method, boiled down:
as §1

The target in experiment [6] is T1, Galectin-8 (Homo sapiens). The experiment in a line: Potency index, ratio of Kd for lactose to Kd for test compound for binding affinity to N-terminal domain of human galectin-8 (8-154 residues) by ITC assay. The conditions noted are these: filed as antagonist. (In general: ITC needs no label: the signal is the heat of the interaction.)

Each structure is given as a SMILES string. Calls of active or inactive are those of the source. No cut-off for these calls is given here.

With `CO[C@@H]1O[C@H](CO)[C@H](O)[C@H](OC(=O)CC(=O)OCc2ccccc2)[C@H]1O`, the inhibition result in experiment [1] (filed as antagonist), in experiment [2], in experiment [3] and in experiment [5] (filed as antagonist) was “Active” each time. On Galectin-8, binding was characterised by a dissociation constant (Kd) of 9.17 µM. In experiment [4] (filed as antagonist), the Antagonist activity result is “Active”.

As to `CO[C@@H]1O[C@H](CO)[C@H](O)[C@H](OC(=O)CC(=O)O)[C@H]1O`, the inhibition result in experiment [1] and in experiment [5] was “inactive” throughout. Moreover, the Kd at Galectin-8 was found to be 33.6 µM. Further, the Antagonist activity result in experiment [4] is “inactive”.

In turn, `COc1ccc(OC(=O)CC(=O)O[C@H]2[C@@H](O)[C@@H](CO)O[C@@H](OC)[C@@H]2O)cc1` registered a Kd at Galectin-8 of 9.47 µM.

Turning to `COC(=O)CC(=O)O[C@H]1[C@@H](O)[C@@H](CO)O[C@@H](OC)[C@@H]1O`, the inhibition result in experiment [1] and in experiment [5] was “inactive” in each case. Further, the Kd on Galectin-8 was 24.9 µM. For the same molecule, the Antagonist activity result in experiment [4] was “inactive”.

For `CO[C@@H]1O[C@H](CO)[C@H](O)[C@H](OC(=O)CC(=O)Oc2ccc(F)cc2)[C@H]1O`, the inhibition result in experiment [1] (filed as antagonist), in experiment [2], in experiment [3] and in experiment [5] (filed as antagonist) was “Active” in each case. The Kd at Galectin-8 is 5.72 µM. Further, the Ratio in experiment [6] was 7. The Antagonist activity result in experiment [4] (filed as antagonist) was “Active”.

Take `CC(=O)N[C@H]1[C@H]([C@H](O)[C@H](O)CO)O[C@@](O[C@H]2[C@@H](O)[C@@H](CO)O[C@@H](O[C@H]3[C@H](O)[C@@H](O)[C@H](O)O[C@@H]3CO)[C@@H]2O)(C(=O)O)C[C@@H]1O`: on Galectin-8, the Kd was determined as 2.3 µM.

The molecule `COc1cc(OC)cc(OC(=O)CC(=O)O[C@H]2[C@@H](O)[C@@H](CO)O[C@@H](OC)[C@@H]2O)c1` showed a Kd on Galectin-8 of 11 µM.

For `CO[C@@H]1O[C@H](CO)[C@H](O)[C@H](OC(=O)CC(=O)Oc2ccc(Cl)cc2Cl)[C@H]1O`, the Kd at Galectin-8 was found to be 11.9 µM.

At Galectin-8, `CO[C@@H]1O[C@H](CO)[C@H](O)[C@H](OC(=O)CC(=O)Oc2ccccc2)[C@H]1O` registered a Kd of 12.8 µM.

For orientation: Kd means the free concentration of one partner at which half of the binding sites on the other are occupied at equilibrium, for simple one-to-one binding. Read a high Kd as lower affinity.
